Experimental data as given in ChEMBL document CHEMBL1144894, “Synthesis of 1-boraadamantaneamine derivatives with selective astrocyte vs C6 glioma antiproliferative activity. A novel class of anti-hepatitis C agents with potential to bind CD81” (2003).

Experiments:
[1] = species on record: Rattus norvegicus; assay: Concentration showing a non-astrocyte selective antiproliferative effect was determined; assay type: functional
How it was run: (§1)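 Primary rat pup astrocytes (CD81-enriched, 4-8 days postpartum) and C6 glioma (CD81-deficient) were run in parallel, seeded at 3 × 10³ and 10³ cells/well. Compounds at 0.1-10 µM were given in 2% FCS-BME (0.05% DMSO final) for 4 days at 37 °C, 5% CO₂. Cells were formaldehyde-fixed and cresyl violet-stained (pH 3.7), with A560 read-out. % survival is relative to untreated wells, from 3 experiments × 4 wells.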

[2] = Nonspecific cytotoxicity at the specified concentration; assay type: functional
[3] = Antiproliferative effect was determined on CD81 enriched cell lines for binding and activation of the CD81 receptor; assay type: functional, Rattus norvegicus; how it was run: as §1
[4] = Tested for greatest astrocyte-selective antiproliferative character at concentration of 5 uM; assay type: functional
How it was run: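 Rat pup primary astrocytes (CD81-enriched, 4-8 days postpartum) and C6 glioma cells run in parallel, seeded at 3 × 10³ and 10³ per well. Incubated with compound for 4 days at 37 °C, 5% CO₂, final DMSO 0.05%. Fixed in formaldehyde, stained with cresyl violet, dye eluted in acetic acid, A560 read. % survival = treated/untreated ×100. Three experiments, four wells each.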

Compound | Concentration [1] | Cytotoxicity [2] | Antiproliferative effect [3] | Cell survival [4]
COC(=O)[C@H](CS)[NH2+][B-]12CC3CC(CC(C3)C1)C2 | 10 µM |  |  | 
C1C2CC3CC1C[B-]([NH2+]C14CC5CC(CC(C5)C1)C4)(C2)C3 | 10 µM |  |  | 
COC(=O)[C@H](CC(C)C)NC(=O)C12CC3CC(CC(C3)C1)C2 | 10 µM |  |  | 
COC(=O)[C@H](CC(C)C)[NH2+][B-]12CC3CC(CC(C3)C1)C2 |  | >10 µM | 10 µM | 
COC(=O)[C@H](Cc1ccccc1)[NH2+][B-]12CC3CC(CC(C3)C1)C2 |  | >10 µM | 10 µM | 
C1C2CC3CC1CC(NC14CC5CC(CC(C5)C1)C4)(C2)C3 | 10 µM |  |  | 
CC(C)C[C@H](NC(=O)C12CC3CC(CC(C3)C1)C2)C(=O)O |  | >10 µM | 10 µM | 
O=C(O)[C@H](Cc1ccccc1)NC(=O)C12CC3CC(CC(C3)C1)C2 |  | >10 µM | 10 µM | 82%
COC(=O)[C@H](Cc1ccccc1)NC(=O)C12CC3CC(CC(C3)C1)C2 |  | >10 µM | 10 µM | 
O=C(NC12CC3CC(CC(C3)C1)C2)C12CC3CC(CC(C3)C1)C2 | 10 µM |  |  | 
OCC[NH2+][B-]12CC3CC(CC(C3)C1)C2 |  | >10 µM | 10 µM | 
